Tests used:
[1] = molecular target: Adenosine receptor A1 (Bos taurus) (UniProt P28190); experiment: Displacement of [3H]DPCPX from bovine adenosine A1 receptor in bovine cortical membranes
Adenosine receptor A1 = molecular target: T1, Adenosine receptor A1 (Bos taurus, UniProt P28190); experiment: Displacement of [3H]DPCPX from adenosine A1 receptor in bovine cerebral cortical membranes; assay type: cell membranes
T1 sequence (P28190 whole entry): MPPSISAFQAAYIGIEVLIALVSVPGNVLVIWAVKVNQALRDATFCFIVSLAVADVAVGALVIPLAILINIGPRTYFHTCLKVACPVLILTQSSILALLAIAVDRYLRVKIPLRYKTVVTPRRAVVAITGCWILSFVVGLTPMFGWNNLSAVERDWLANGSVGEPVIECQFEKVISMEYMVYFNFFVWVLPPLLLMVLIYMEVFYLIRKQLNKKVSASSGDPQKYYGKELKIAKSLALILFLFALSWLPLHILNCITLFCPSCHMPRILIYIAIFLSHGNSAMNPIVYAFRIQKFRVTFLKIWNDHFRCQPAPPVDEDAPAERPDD
Method in brief: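 [3H]DPCPX was displaced from A1 sites in bovine cortical membranes. Compounds were taken up in DMSO and diluted in assay buffer, with DMSO at 2% or less final. Ki used at least six concentrations across 3 orders of magnitude and was the mean ± SEM of three independent assays in triplicate.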

[2] = system: Adenosine receptor A2a (Bos taurus); experiment: Displacement of [3HCGS21680 from adenosine A2A receptor in bovine striatal membranes at 10 uM

| SMILES | Ki [1] | Ki (Adenosine receptor A1) | inhibition [2] |
| --- | --- | --- | --- |
| COC(=O)c1cnc2c(cnn2CC(Cl)c2ccccc2)c1NCc1ccccc1 (stereo not drawn) | 126 nM | 141 nM |  |
| CCOC(=O)c1cnc2c(cnn2CC(Cl)c2ccccc2)c1NCCc1cccc(F)c1 (stereo not drawn) | 31.6 nM | 33 nM | 25% |
| CCCNc1c(C(=O)OCC)cnc2c1cnn2CC(Cl)c1ccccc1 (stereo not drawn) | 100 nM |  |  |
| CCCc1cc(O)c2ccc(N)nc2n1 | 200 nM |  |  |
| CCOc1cc(-c2ccccc2)nc2nc(Br)ccc12 | 50.1 nM |  |  |
| Cc1ccc2c(O)ccnc2n1 | 7940 nM |  |  |
| CCC(C)OC(=O)c1cnc2c(cnn2CC(Cl)c2ccccc2)c1NCCc1ccccc1 (stereo not drawn) | 63.1 nM | 62 nM | 46% |
| CC(C)OC(=O)c1cnc2c(cnn2CC(Cl)c2ccccc2)c1NCc1ccccc1 (stereo not drawn) | 631 nM | 559 nM |  |
| Cc1ccc2c(O)cc(-c3ccc(F)cc3)nc2n1 | 5.01 nM |  |  |
| CCOC(=O)c1cnc2c(cnn2CC(Cl)c2ccccc2)c1NCCc1ccccc1 (stereo not drawn) | 50.1 nM |  |  |
| CCCOC(=O)c1cnc2c(cnn2CC(Cl)c2ccccc2)c1N1CCOCC1 (stereo not drawn) | 2000 nM | 2150 nM | 31% |
| CCCCOC(=O)c1cnc2c(cnn2CC(Cl)c2ccccc2)c1NCCC (stereo not drawn) | 1000 nM | 959 nM | 20% |
| Cc1cc(O)c2ccc(N)nc2n1 | 10000 nM |  |  |
| COc1ccc2c(O)cc(-c3ccccc3)nc2n1 | 1.58 nM |  |  |
| Oc1cc(-c2ccccc2)nc2nc(Oc3ccccc3)ccc12 | 25.1 nM |  |  |
| CC(C)OC(=O)c1cnc2c(cnn2CC(Cl)c2ccccc2)c1N1CCOCC1 (stereo not drawn) | 2000 nM | 1820 nM |  |
| CCOc1ccc2c(O)cc(-c3ccccc3)nc2n1 | 5.01 nM |  |  |
| CSc1nc(NCCc2ccccc2)c2cnn(CC(Cl)c3ccccc3)c2n1 (stereo not drawn) | 10000 nM |  |  |
| CCCNc1nc(SC)nc2c1cnn2CC(Cl)c1ccccc1 (stereo not drawn) | 1000 nM |  |  |

The next lines start with the values.

| Ki [1] | Ki (Adenosine receptor A1) | inhibition [2] | SMILES |
| --- | --- | --- | --- |
| 31.6 nM |  |  | Cc1ccc2c(NC3CCCCC3)cc(-c3ccccc3)nc2n1 |
| 1000 nM | 1080 nM | 30% | CC(C)OC(=O)c1cnc2c(cnn2CC(Cl)c2ccccc2)c1N1CCCC1 (stereo not drawn) |
| 79.4 nM |  |  | O=c1n(-c2ccc(Cl)cc2)nc2c(NC3CCCCC3)nc3ccccc3n12 |
| 0.794 nM |  |  | Oc1cc(-c2ccccc2)nc2nc(Br)ccc12 |
| 200 nM | 178 nM |  | CCOC(=O)c1cnc2c(cnn2CC(Cl)c2ccccc2)c1NCCc1cccc(Cl)c1 (stereo not drawn) |
| 2000 nM | 1890 nM | 45% | CCCCOC(=O)c1cnc2c(cnn2CC(Cl)c2ccccc2)c1N1CCCC1 (stereo not drawn) |
| 100 nM | 109 nM | 23% | CCCNc1c(C(=O)OCC2CC2)cnc2c1cnn2CC(Cl)c1ccccc1 (stereo not drawn) |
| 5.01 nM |  |  | O=c1[nH]nc2c(NCCc3ccccc3)nc3ccccc3n12 |
| 63.1 nM |  |  | Cn1c2ccccc2n2c(=O)c(-c3ccccc3)nnc12 |
| 79.4 nM | 76 nM |  | CCOC(=O)c1cnc2c(cnn2CC(Cl)c2ccccc2)c1NCCc1ccccc1Cl (stereo not drawn) |
| 15.8 nM |  |  | Cc1ccc2c(N)cc(-c3ccccc3)nc2n1 |
| 79.4 nM |  |  | Cn1c2ccccc2n2c(=O)c(-c3cccs3)nnc12 |
| 1000 nM |  |  | Cc1ccc2c(Cl)cc(-c3ccccc3)nc2n1 |
| 10 nM |  |  | Nc1nc2ccccc2n2c(=O)n(-c3ccccc3)nc12 |
| 794 nM |  |  | Cn1c2ccccc2n2c(=O)c(-c3ccco3)nnc12 |
| 0.158 nM |  |  | Oc1cc(-c2ccccc2)nc2nc(Cl)ccc12 |
| 0.398 nM |  |  | O=c1n(-c2ccccc2)nc2c(NC3CCCC3)nc3ccccc3n12 |
| 2000 nM |  |  | COc1ccc(-c2nnc3n(C)c4ccccc4n3c2=O)cc1 |
| 1000 nM |  |  | O=c1c(-c2ccco2)nnc2n(Cc3ccccc3)c3ccccc3n12 |
| 100 nM |  |  | CCOC(=O)c1cnc2c(cnn2CC(Cl)c2ccccc2)c1N1CCCC1 (stereo not drawn) |
| 501 nM |  |  | CCn1c(-c2ccccc2)cc(=O)c2ccc(C)nc21 |
| 251 nM |  |  | O=c1c(Cc2ccccc2)nnc2n(Cc3ccccc3)c3ccccc3n12 |
| 100 nM | 100 nM | 14% | CC(C)OC(=O)c1cnc2c(cnn2CC(Cl)c2ccccc2)c1NCCc1cccc(Cl)c1 (stereo not drawn) |
| 6310 nM |  |  | CSc1nc(NC2CCCCC2)c2cnn(CC(Cl)c3ccccc3)c2n1 (stereo not drawn) |
| 10000 nM |  |  | Cn1c2ccccc2n2c(=O)c(-c3ccc(Cl)cc3)nnc12 |
| 31.6 nM |  |  | Nc1nc2ccccc2n2c(=O)n(-c3cccc(F)c3)nc12 |
| 79.4 nM |  |  | Oc1cc(-c2ccccc2)nc2nc(NC3CCCCC3)ccc12 |
| 5.01 nM |  |  | O=c1n(-c2cccc(F)c2)nc2c(NC3CCCCC3)nc3ccccc3n12 |
